# Data as given in ChEMBL document CHEMBL4371095, “Triazole-Based Inhibitors of the Wnt/β-Catenin Signaling Pathway Improve Glucose and Lipid Metabolisms in Diet-Induced Obese Mice” (J Med Chem, 2019).
# Active and inactive are the calls of the source. The calls are words filed in the database; no cut-off is given here.
# Columns and labels:
# Mus musculus [1] = assay: Decrease in hepatic triglyceride content in high fat diet fed C57BL/6J mouse at 40 mg/kg, ip administered every 2 days for 11 weeks; format: functional, organism-based
# In short: (§1)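 Male mice, 8 weeks old, 24–27 g, given a 45% kcal fat diet for 6 weeks, then dosed i.p. every 2 days in corn oil vehicle with the diet continued. Sacrifice was about 24 h after the last dose. Liver was examined by H&E. Liver and serum triglyceride were measured by kit. Serum chemistry was included, and liver/body weight ratio was calculated.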
# Mus musculus [2] = assay: Decrease in serum cholesterol level in high fat diet fed C57BL/6J mouse at 40 mg/kg, ip administered every 2 days for 11 weeks; format: functional, organism-based; in short: as §1
# Mus musculus [3] = assay: Decrease in hepatic FASN mRNA level in high fat diet fed C57BL/6J mouse at 40 mg/kg, ip administered every 2 days for 11 weeks by qPCR analysis; format: functional, organism-based
# In short: (§2)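 Male mice, 8 weeks old, fed a 45% kcal fat diet for 6 weeks, then dosed i.p. every 2 days in corn oil vehicle for 11 weeks. Liver mRNA of the indicated genes was quantified at sacrifice; mean ± SEM, n = 5 per group.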
# [4] = Toxicity in normal chow diet fed C57BL/6J mouse assessed as serum uric acid level at 40 mg/kg, ip administered every 2 days for 11 weeks (reference value: 4 +/- 0.2 mg/dl); format: organism-based; conditions: in vivo
# Mus musculus [5] = assay: Decrease in hepatic lipid accumulation in high fat diet fed C57BL/6J mouse at 40 mg/kg, ip administered every 2 days for 11 weeks; format: functional, organism-based; in short: as §1
# [6] = Toxicity in normal chow diet fed C57BL/6J mouse assessed as serum triglyceride level at 40 mg/kg, ip administered every 2 days for 11 weeks (reference value: 69 +/- 2.5 mg/dl); format: organism-based; conditions: in vivo
# [7] = Toxicity in high fat diet fed C57BL/6J mouse assessed as serum total bilirubin level at 40 mg/kg, ip administered every 2 days for 11 weeks (reference value: 0.2 mg/dl); format: organism-based; conditions: in vivo
# Mus musculus [8] = assay: Effect on hepatic SCD1 mRNA level in normal chow diet fed C57BL/6J mouse at 40 mg/kg, ip administered every 2 days for 11 weeks by qPCR analysis; format: ADME, organism-based; conditions: in vivo
# In short: (§3)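 Male mice, 8 weeks old, kept on normal chow throughout and dosed i.p. every 2 days in corn oil vehicle for 11 weeks. Body weight gain, liver/body weight ratio, and liver mRNA of the indicated genes were measured at sacrifice; mean ± SEM, n = 5 per group where stated.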
# Mus musculus [9] = assay: Decrease in hepatic SCD1 mRNA level in high fat diet fed C57BL/6J mouse at 40 mg/kg, ip administered every 2 days for 11 weeks by qPCR analysis; format: functional, organism-based; in short: as §2
# [10] = Toxicity in normal chow diet fed C57BL/6J mouse assessed as serum total bilirubin level at 40 mg/kg, ip administered every 2 days for 11 weeks (reference value: 0.2 mg/dl); format: organism-based; conditions: in vivo
# Mus musculus [11] = assay: Effect on hepatic […] mRNA level in normal chow diet fed C57BL/6J mouse at 40 mg/kg, ip administered every 2 days for 11 weeks by qPCR analysis; format: ADME, organism-based; conditions: in vivo; in short: as §3
# Homo sapiens = organism: Homo sapiens; assay: Ratio of IC50 for Wnt/beta-catenin signaling (unknown origin) expressed in HEK293 cells harboring GSK3B siRNA to IC50 for Wnt/beta-catenin signaling (unknown origin) expressed in HEK293 cells harboring siRNA; format: cell-based
# HEK293 [12] = assay: Inhibition of Wnt/beta-catenin/Axin signaling (unknown origin) expressed in HEK293 cells assessed as decrease in CycD1 mRNA level after 48 hrs by qPCR analysis; format: cell-based; conditions: Homo sapiens
# In short: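 HEK293 cells were treated with compound for 48 h, harvested in TRIzol, and Wnt target gene mRNA was quantified by qPCR.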
# HEK293 [13] = assay: Inhibition of Wnt/beta-catenin signaling (unknown origin) expressed in CK1alpha knock down HEK293 cells harboring TCF/LEF-responsive luciferase assessed as luminescence at 20 nM measured after 24 hrs by luciferase reporter gene assay relative to control; format: cell-based; parameters: scale not given: the % may be the effect or the level left; conditions: Homo sapiens
# In short: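 HEK293 cells were transfected with siRNA against GSK3β, Axin or CK1α using RNAiMAX for 36 h. Cells were then treated with or without compound at 20 nM for 24 h, and TCF/LEF luciferase reporter activity was read.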
# [14] = Toxicity in high fat diet fed C57BL/6J mouse assessed as serum BUN level at 40 mg/kg, ip administered every 2 days for 11 weeks (reference value: 17.3 +/- 0.5 mg/dl); format: organism-based; conditions: in vivo
# [15] = Toxicity in high fat diet fed mouse up to 200 mg/kg, ip by LC-MS analysis; format: organism-based; conditions: in vivo
# Mus musculus [16] = organism: Mus musculus; assay: Inhibition of Wnt/beta-catenin/Axin signaling in mouse hepatocytes assessed as decrease in SCD1 mRNA level at 5 uM by qPCR analysis; format: cell-based
# In short: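 Normal mouse hepatocytes were treated with 5 μM compound, and lipogenic and gluconeogenic gene mRNA was measured by qPCR; mean ± S.D. of triplicates.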
# Mus musculus [17] = assay: Decrease in hepatic Glp1 mRNA level in high fat diet fed C57BL/6J mouse at 40 mg/kg, ip administered every 2 days for 11 weeks by qPCR analysis; format: functional, organism-based; in short: as §2
# Mus musculus [18] = assay: Effect on body weight gain in normal chow diet fed C57BL/6J mouse at 40 mg/kg, ip administered every 2 days for 11 weeks; format: ADME, organism-based; conditions: in vivo; in short: as §3
# Mus musculus [19] = assay: Effect on hepatic ACAT2 mRNA level in normal chow diet fed C57BL/6J mouse at 40 mg/kg, ip administered every 2 days for 11 weeks by qPCR analysis; format: ADME, organism-based; conditions: in vivo; in short: as §3
# Axin-1 (Homo sapiens) = Axin-1 (Homo sapiens) (UniProt O15169); assay: Binding affinity to Axin1 (unknown origin) by SPR analysis
# Mus musculus [20] = assay: Decrease in hepatic GCK mRNA level in high fat diet fed C57BL/6J mouse at 40 mg/kg, ip administered every 2 days for 11 weeks by qPCR analysis; format: functional, organism-based; in short: as §2
# Mus musculus [21] = assay: Decrease in body weight gain in high fat diet fed C57BL/6J mouse at 40 mg/kg, ip administered every 2 days for 11 weeks; format: functional, organism-based; in short: as §1
# HEK293 [22] = assay: Inhibition of Wnt/beta-catenin signaling (unknown origin) expressed in HEK293 cells harboring TCF/LEF-responsive luciferase assessed as luminescence at 20 nM measured after 24 hrs by luciferase reporter gene assay relative to control; format: cell-based; parameters: scale not given: the % may be the effect or the level left; conditions: Homo sapiens
# In short: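 HEK293 cells carrying siRNA knockdown of GSK3β, Axin or CK1α (36 h transfection) were treated with or without 20 nM compound for 24 h. TCF/LEF reporter luminescence was read relative to control, mean ± S.D., n = 3.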
# Mus musculus [23] = assay: Effect on hepatic ACOT4 mRNA level in normal chow diet fed C57BL/6J mouse at 40 mg/kg, ip administered every 2 days for 11 weeks by qPCR analysis; format: ADME, organism-based; conditions: in vivo; in short: as §3
# Mus musculus [24] = assay: Effect on hepatic G6pase mRNA level in normal chow diet fed C57BL/6J mouse at 40 mg/kg, ip administered every 2 days for 11 weeks by qPCR analysis; format: ADME, organism-based; conditions: in vivo; in short: as §3
# Mus musculus [25] = assay: Decrease in hepatic CycD1 mRNA level in high fat diet fed C57BL/6J mouse at 40 mg/kg, ip administered every 2 days for 11 weeks by qPCR analysis; format: functional, organism-based; in short: as §2
# [26] = Toxicity in normal chow diet fed C57BL/6J mouse assessed as serum LDH level at 40 mg/kg, ip administered every 2 days for 11 weeks (reference value: 324 +/- 63.5 U/L); format: organism-based; conditions: in vivo
# [27] = target: Casein kinase I isoform alpha (Homo sapiens) (UniProt P48729); assay: Binding affinity to CK1alpha (unknown origin) by SPR analysis
# Sequence of Casein kinase I isoform alpha (Homo sapiens) (P48729 2-337 limits assumed): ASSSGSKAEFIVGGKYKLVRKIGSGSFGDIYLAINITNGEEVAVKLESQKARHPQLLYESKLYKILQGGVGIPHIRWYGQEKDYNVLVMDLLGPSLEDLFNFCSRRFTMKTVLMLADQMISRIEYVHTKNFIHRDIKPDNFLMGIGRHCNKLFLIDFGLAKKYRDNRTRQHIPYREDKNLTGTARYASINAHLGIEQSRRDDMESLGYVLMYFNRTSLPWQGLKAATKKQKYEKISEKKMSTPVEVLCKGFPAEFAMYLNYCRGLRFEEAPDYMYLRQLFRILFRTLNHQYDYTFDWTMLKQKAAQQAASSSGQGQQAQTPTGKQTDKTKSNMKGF
# Sequence of Axin-1 (Homo sapiens) (O15169 whole entry): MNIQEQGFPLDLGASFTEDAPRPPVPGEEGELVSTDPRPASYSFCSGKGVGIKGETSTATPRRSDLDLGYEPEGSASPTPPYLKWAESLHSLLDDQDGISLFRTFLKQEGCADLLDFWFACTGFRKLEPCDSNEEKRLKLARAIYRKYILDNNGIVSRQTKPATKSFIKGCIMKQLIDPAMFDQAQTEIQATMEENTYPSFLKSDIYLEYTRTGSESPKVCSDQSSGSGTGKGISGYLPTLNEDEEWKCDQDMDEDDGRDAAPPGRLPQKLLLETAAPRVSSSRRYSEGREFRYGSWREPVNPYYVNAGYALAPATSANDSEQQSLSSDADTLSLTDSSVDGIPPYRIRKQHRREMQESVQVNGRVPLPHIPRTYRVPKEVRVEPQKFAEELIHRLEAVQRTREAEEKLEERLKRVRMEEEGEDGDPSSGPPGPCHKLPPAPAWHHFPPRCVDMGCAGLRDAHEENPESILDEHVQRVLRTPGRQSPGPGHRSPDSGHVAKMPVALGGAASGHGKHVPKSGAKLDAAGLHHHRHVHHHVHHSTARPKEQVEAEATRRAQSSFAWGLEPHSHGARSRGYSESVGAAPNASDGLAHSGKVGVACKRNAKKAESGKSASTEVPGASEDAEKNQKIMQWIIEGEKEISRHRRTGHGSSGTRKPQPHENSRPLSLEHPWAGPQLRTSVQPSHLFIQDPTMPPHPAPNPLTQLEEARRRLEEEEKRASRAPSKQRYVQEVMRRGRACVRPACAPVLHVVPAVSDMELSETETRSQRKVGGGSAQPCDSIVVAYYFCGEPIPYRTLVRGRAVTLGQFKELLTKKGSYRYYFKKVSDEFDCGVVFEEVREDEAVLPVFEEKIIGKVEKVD
structure (smiles),measurement,setting,value
Cc1ccccc1-n1nnc(C(=O)Nc2ccc3ccccc3n2)c1C,Activity,Mus musculus [1],Active
same,Activity,Mus musculus [2],Active
same,Activity,Mus musculus [3],Active
same,Activity,[4],3.8 mg/dL
same,Activity,Mus musculus [5],Active
same,Activity,[6],55 mg/dL
same,Activity,[7],0.2 mg/dL
same,Activity,Mus musculus [8],Non-Toxic
same,Activity,Mus musculus [9],Active
same,Activity,[10],0.2 mg/dL
same,Activity,Mus musculus [11],Non-Toxic
same,Ratio IC50,Homo sapiens,1.7
same,inhibition,HEK293 [12],Active
same,Activity,HEK293 [13],52%
same,Activity,[14],14.8 mg/dL
same,Activity,[15],Non-Toxic
same,inhibition,Mus musculus [16],Active
same,Activity,Mus musculus [17],Active
same,Activity,Mus musculus [18],Non-Toxic
same,Activity,Mus musculus [19],Non-Toxic
same,Activity,Axin-1 (Homo sapiens),inactive
same,Activity,Mus musculus [20],Active
same,Activity,Mus musculus [21],Active
same,Activity,HEK293 [22],40%
same,Activity,Mus musculus [23],Non-Toxic
same,Activity,Mus musculus [24],Non-Toxic
same,Activity,Mus musculus [25],Active
same,Activity,[26],190 U/L
same,Activity,[27],inactive
